According to ChEMBL document CHEMBL1126775, “A pharmacological, crystallographic, and quantum chemical study of new inotropic agents” (J Med Chem, 1993):

What was measured:
Cavia porcellus [1] = species on record: Cavia porcellus; assay: Inotropic effect in electrically driven left atrium from reserpine-treated guinea pig at the concentration of 2 x 10 e-3 M; format: functional, Cardiac atrium
In short: (§1)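 Atria from reserpine-pretreated guinea pigs (2 mg/kg ip, 48 and 24 h), tyramine-unresponsive only. Left atrium loaded 0.5 g, paced at 1.5 Hz with 3-ms square pulses at 10–20% above threshold. Equilibrated 90 min. Agents added cumulatively, 5 min per concentration. Isometric developed tension expressed as % increase over control.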

Cavia porcellus [2] = species on record: Cavia porcellus; assay: Inotropic effect in electrically driven left atrium from reserpine-treated guinea pig at the concentration of 5 x 10 e-4 M; format: functional, Cardiac atrium; in short: as §1
Cavia porcellus [3] = species on record: Cavia porcellus; assay: Inotropic response in electrically driven left atrium from reserpine-treated guinea pig with 8-pH (10 e-5)at the concentration of 10 e-3 M; format: functional, Cardiac atrium
In short: (§2)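 Guinea pigs pretreated with reserpine 2 mg/kg ip at 48 and 24 h before sacrifice; atria unresponsive to tyramine 2 μg/mL used. Left atrium paced at 1.5 Hz (3-ms square pulses, 10–20% above threshold, 0.5 g load). 8-Phenyltheophylline 10 μM preincubated 20 min after 90 min equilibration, then agents added cumulatively, 5 min each. Isometric developed tension as % over control; six assays from six experiments.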

Cavia porcellus [4] = species on record: Cavia porcellus; assay: Inotropic response in electrically driven left atrium from reserpine-treated guinea pig with 8-pH (10 e-5)at the concentration of 10 e-5 M; format: functional, Cardiac atrium; in short: as §2
Cavia porcellus [5] = species on record: Cavia porcellus; assay: Inotropic response in electrically driven left atrium from reserpine-treated guinea pig with 8-pH (10 e-5)at the concentration of 2 x 10 e-3 M; format: functional, Cardiac atrium; in short: as §2
Cavia porcellus [6] = species on record: Cavia porcellus; assay: Inotropic response in electrically driven left atrium from reserpine-treated guinea pig with 8-pH (10 e-5)at the concentration of 5 x 10 e-4 M; format: functional, Cardiac atrium; in short: as §2
Cavia porcellus [7] = species on record: Cavia porcellus; assay: Inotropic response in electrically driven left atrium from reserpine-treated guinea pig with 8-pH (10 e-5)at the concentration of 5 x 10 e-5 M; format: functional, Cardiac atrium; in short: as §2
Cavia porcellus [8] = species on record: Cavia porcellus; assay: Inotropic response in electrically driven left atrium from reserpine-treated guinea pig without VER at the concentration of 10 e-3 M; format: functional, Cardiac atrium
In short: (§3)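 Control arm without verapamil: left atrium from reserpinized guinea pigs (2 mg/kg ip, 48 and 24 h before), tyramine-unresponsive, paced at 1.5 Hz (3-ms pulses). Agents added cumulatively after 90 min equilibration, recorded 5 min each. Isometric developed tension as % increase over control; seven assays from seven experiments.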

Cavia porcellus [9] = species on record: Cavia porcellus; assay: Inotropic response in electrically driven left atrium from reserpine-treated guinea pig without VER at the concentration of 10 e-4 M; format: functional, Cardiac atrium; in short: as §3
Cavia porcellus [10] = species on record: Cavia porcellus; assay: Inotropic response in electrically driven left atrium from reserpine-treated guinea pig with 8-pH (10 e-5)at the concentration of 10 e-4 M; format: functional, Cardiac atrium; in short: as §2
Cavia porcellus [11] = species on record: Cavia porcellus; assay: Inotropic response in electrically driven left atrium from reserpine-treated guinea pig with ADA (2 units/ml) at the concentration of 10 e-5 M (% inhibition of contractile response) (p<0.001); format: functional, Cardiac atrium
Cavia porcellus [12] = species on record: Cavia porcellus; assay: Inotropic response in electrically driven left atrium from reserpine-treated guinea pig with ADA (2 units/ml) at the concentration of 2 x 10 e-3 M; format: functional, Cardiac atrium
In short: (§4)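 Reserpinized guinea pigs (2 mg/kg ip, 48 and 24 h before death), tyramine-unresponsive atria. Electrically driven left atrium (1.5 Hz, 3-ms pulses, 0.5 g load) preincubated 20 min with adenosine deaminase after 90 min equilibration. Agents added cumulatively, 5 min per concentration. Developed tension recorded isometrically, % increase over control or % inhibition; six assays from six experiments, Student's t test.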

Cavia porcellus [13] = species on record: Cavia porcellus; assay: Inotropic response in electrically driven left atrium from reserpine-treated guinea pig with VER (10 e-7) at the concentration of 10 e-3 M; format: functional, Cardiac atrium
In short: (§5)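 Left atrium from reserpine-treated guinea pigs (2 mg/kg ip, 48 and 24 h prior; tyramine 2 μg/mL check), paced at 1.5 Hz with 3-ms pulses. Verapamil 0.1 μM added 10 min before cumulative agent additions (5 min each), after 90 min equilibration. Isometric developed tension as % increase over control; seven assays from seven experiments.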

Cavia porcellus [14] = species on record: Cavia porcellus; assay: Inotropic response in electrically driven left atrium from reserpine-treated guinea pig with VER (10 e-7) at the concentration of 10 e-4 M; format: functional, Cardiac atrium; in short: as §5
Cavia porcellus [15] = species on record: Cavia porcellus; assay: Inotropic response in electrically driven left atrium from reserpine-treated guinea pig without ADA at the concentration of 2 x 10 e-3 M; format: functional, Cardiac atrium
In short: (§6)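 Control arm: electrically driven left atrium (1.5 Hz, 3-ms pulses, 0.5 g load) from guinea pigs given reserpine 2 mg/kg ip at 48 and 24 h, tyramine-unresponsive; no adenosine deaminase. Cumulative additions after 90 min equilibration, 5 min per concentration. Isometric developed tension, % over control; six assays from six experiments.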

Cavia porcellus [16] = species on record: Cavia porcellus; assay: Effect on contractile force of spontaneously beating atria from reserpine treated guinea pigs at the concentration of 10 e-5 M; format: functional
Cavia porcellus [17] = species on record: Cavia porcellus; assay: Effect on contractile force of spontaneously beating atria from reserpine treated guinea pigs at the concentration of 5x 10 e-5 M; format: functional
Cavia porcellus [18] = species on record: Cavia porcellus; assay: Inotropic response in electrically driven left atrium from reserpine-treated guinea pig without ADA at the concentration of 5 x 10 e-4 M; format: functional, Cardiac atrium; in short: as §6
Cavia porcellus [19] = species on record: Cavia porcellus; assay: Inotropic response in electrically driven left atrium from reserpine-treated guinea pig with 8-phenyl theophylline (10 e-5) at the concentration of 10 e-5 M; format: functional, Cardiac atrium; in short: as §2
Cavia porcellus [20] = species on record: Cavia porcellus; assay: Inotropic response in electrically driven left atrium from reserpine-treated guinea pig with 8-phenyl theophylline (10 e-5)at the concentration of 10 e-3 M; format: functional, Cardiac atrium; in short: as §2
Cavia porcellus [21] = species on record: Cavia porcellus; assay: Inotropic response in electrically driven left atrium from reserpine-treated guinea pig with 8-phenyl theophylline (10 e-5)at the concentration of 10 e-4 M; format: functional, Cardiac atrium; in short: as §2
Cavia porcellus [22] = species on record: Cavia porcellus; assay: Inotropic response in electrically driven left atrium from reserpine-treated guinea pig with 8-phenyl theophylline (10 e-5)at the concentration of 2 x 10 e-3 M; format: functional, Cardiac atrium; in short: as §2
Cavia porcellus [23] = species on record: Cavia porcellus; assay: Inotropic response in electrically driven left atrium from reserpine-treated guinea pig with 8-phenyl theophylline (10 e-5)at the concentration of 5 x 10 e-4 M; format: functional, Cardiac atrium; in short: as §2
Cavia porcellus [24] = species on record: Cavia porcellus; assay: Inotropic response in electrically driven left atrium from reserpine-treated guinea pig with 8-phenyl theophylline (10 e-5)at the concentration of 5 x 10 e-5 M; format: functional, Cardiac atrium; in short: as §2
Cavia porcellus [25] = species on record: Cavia porcellus; assay: Inotropic response in electrically driven left atrium from reserpine-treated guinea pig with ADA (2 units/ml) at the concentration of 10 e-5 M; format: functional, Cardiac atrium; in short: as §4

| Compound | Increase (Cavia porcellus [1]) | Increase (Cavia porcellus [2]) | Increase (Cavia porcellus [8]) | Increase (Cavia porcellus [9]) | Increase (Cavia porcellus [12]) | Increase (Cavia porcellus [13]) | Increase (Cavia porcellus [14]) | Increase (Cavia porcellus [15]) | Increase (Cavia porcellus [16]) | Increase (Cavia porcellus [17]) | further results |
| --- | --- | --- | --- | --- | --- | --- | --- | --- | --- | --- | --- |
| CC(=O)c1cc(C#N)c(O)nc1C | 67.13% | 48.67% | 77.46% | 37.34% | 80.21% | 66.4% | 28.47% | 84.6% | 13.9% | 27.64% | Increase (Cavia porcellus [3]): 50.44%; Increase (Cavia porcellus [4]): 7.75%; Increase (Cavia porcellus [5]): 58.97%; Increase (Cavia porcellus [6]): 40.37%; Increase (Cavia porcellus [7]): 11.59%; Increase (Cavia porcellus [10]): 23.03%; Increase (Cavia porcellus [11]): 3.42% |
| CC1CC(=O)c2ccc(O)nc2C1 (stereo not given) | 93.66% | 37.23% | 45.89% | 17.96% | 39.98% | 23.78% | 2.43% | 67.12% | 4.28% | 18.88% | Increase (Cavia porcellus [18]): 36.16%; Increase (Cavia porcellus [19]): 0.29%; Increase (Cavia porcellus [20]): 25.45%; Increase (Cavia porcellus [21]): 8.67%; Increase (Cavia porcellus [22]): 52.56%; Increase (Cavia porcellus [23]): 15.18%; Increase (Cavia porcellus [24]): 3.95%; Increase (Cavia porcellus [25]): 2.48% |
